What was measured:
NCI 60-cell line screen = details: cited from earlier work
[1] = tested on: small panel of cell lines (five human tumor cell lines, MCF-10A, NIH/3T3); assay: MTT cytotoxicity assay, summary over the panel of cell lines; format: cell-based
[2] = tested on: MDA-MB-231 breast cancer cells; assay: DNA fragmentation analysis; format: cell-based, human
MDA-MB-231 = format: cell-based, human
U937 cells [3] = assay: Cell apoptosis analysis by flow cytometry; format: cell-based, human; details: 90 nM, 48 h, control cells 13.2%
U937 cells [4] = assay: Cell cycle analysis by flow cytometry; format: cell-based, human; details: 90 nM, 48 h
Outline: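 Exponentially growing U937 cells in RPMI-1640 with 10% FBS received test compound in DMSO (final 90 nM) or an equal amount of DMSO. After 48 h at 37 °C in CO2, cells were PBS-washed, fixed overnight in 70% ice-cold ethanol at 4 °C, and RNase-treated (100 µg/ml, 37 °C, 30 min).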

C/C=C(\C)C(=O)O[C@@H]1[C@@H](O)[C@@H]2O[C@H]3[C@H](O[C@@H](CCC)CCCCCCC(=O)CCC(=O)OC[C@@H](O2)[C@H]1OC(=O)/C=C/c1ccccc1)O[C@H](C)[C@H](OC(C)=O)[C@@H]3O [Ipomoeassin A]
growth inhibition of different cancer cells (NCI 60-cell line screen): strong and selective growth inhibition

C/C=C(\C)C(=O)O[C@@H]1[C@@H](O)[C@@H]2O[C@H]3[C@H](O[C@@H](CCCCC)CCCCCCC(=O)CCC(=O)OC[C@@H](O2)[C@H]1OC(=O)/C=C/c1ccccc1)O[C@H](C)[C@H](OC(C)=O)[C@@H]3O [Ipomoeassin F]
difference in toxicity between two cancer cell lines (U937 and MCF7) ([1]; U937 vs MCF7): ~ 8 fold
selectivity between tumor and non-tumor cell lines ([1]; tumor lines vs MCF-10A and NIH/3T3): no selectivity between tumor and non-tumor cell lines was observed
DNA fragmentation ([2]; 100 nM ipomoeassin F (IC90), MDA-MB-231, 72 h): smaller DNA fragments
IC90 (MDA-MB-231): 100 nM
percentage of apoptotic cells (U937 cells [3]): 33.6%
G1 arrest (U937 cells [4]): ~ 25%
reduction of cell population in the G2/M phase (U937 cells [4]): ~ 21%

CN[C@@H]1C[C@H]2O[C@@](C)([C@@H]1OC)n1c3ccccc3c3c4c(c5c6ccccc6n2c5c31)C(=O)NC4 [staurosporine, reference compound]
DNA fragmentation (positive control) ([2]; 750 nM staurosporine (Figure 5), MDA-MB-231): smaller DNA fragments
